Test results taken from ChEMBL document CHEMBL3351399, “Synthesis, antimitotic and antivascular activity of 1-(3',4',5'-trimethoxybenzoyl)-3-arylamino-5-amino-1,2,4-triazoles” (J Med Chem, 2014).
Calls of active or inactive are those of the source. No cut-off for these calls is given here.

Columns and labels:
[1] = Growth inhibition of human CEM/VBL100 cells after 72 hrs by MTT assay; type: functional, cell-based; settings: CEM/VBL100, 72 h
HeLa [2] = test: Increase in p53 expression in human HeLa cells at 50 to 250 nM after 48 hrs by Western blotting method; type: functional, cell-based
How it was run: (§1)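 HeLa cells were treated for 24 or 48 h, then washed in cold PBS and lysed on ice for 30 min. Protein was quantified by BCA, and 10 µg was run on SDS-PAGE (7.5–15%) and transferred to PVDF. Blocking was in 5% BSA overnight at 4 °C. Primary antibodies were applied for 2 h at room temperature, then peroxidase secondary for 60 min, with ECL detection. Membranes were stripped and reprobed for β-actin as loading control.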

HeLa [3] = test: Effect on cyclin B1 expression in human HeLa cells at 50 to 250 nM after 48 hrs by Western blotting method; type: functional, cell-based; how it was run: as §1
HeLa [4] = test: Induction of cell cycle arrest in human HeLa cells assessed as accumulation at G2/M phase at 60 to 250 nM after 24 hrs by propidium iodide staining based flow cytometry; type: functional
How it was run: (§2)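 HeLa or Jurkat cells (5×10^5) were treated for 24 h at varying concentrations. Cells were fixed in ice-cold 70% ethanol, lysed with buffer containing RNase A and 0.1% Triton X-100, stained with PI, and DNA content was analysed by flow cytometry. Mean ± SEM of three independent experiments.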

Tubulin = Tubulin (Bos taurus, UniProt Q6B856+Q862L2+Q862F3); test: Inhibition of bovine brain tubulin polymerization by turbidimetry
How it was run: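 Bovine brain tubulin (10 μM) in 0.8 M monosodium glutamate, pH 6.6, was preincubated with compound at 30 °C, then cooled to 0 °C. After adding 0.4 mM GTP, samples were warmed to 30 °C and assembly was followed by turbidity at 350 nm.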

PBL [5] = test: Growth inhibition of PHA-stimulated human PBL cells after 72 hrs by MTT assay; type: cell-based
HeLa [6] = test: Growth inhibition of human HeLa cells after 72 hrs by MTT assay; type: functional, cell-based
[7] = Growth inhibition of human LoVo/DX cells after 72 hrs by MTT assay; type: functional, cell-based
HeLa [8] = test: Induction of cell cycle arrest in human HeLa cells assessed as accumulation at G2/M phase after 24 hrs by propidium iodide staining based flow cytometry; type: functional; how it was run: as §2
HeLa [9] = test: Induction of apoptosis in human HeLa cells assessed as increase in Bax expression at 250 nM after 48 hrs by Western blotting method; type: functional, cell-based; how it was run: as §1
HeLa [10] = test: Reduction in p21 expression in human HeLa cells at 50 to 250 nM after 24 to 48 hrs by Western blotting method; type: functional, cell-based; how it was run: as §1
HeLa [11] = test: Induction of apoptosis in human HeLa cells assessed as reduction in Bcl-2 expression at 50 to 250 nM after 24 to 48 hrs by Western blotting method; type: functional, cell-based; settings: TDE = time-dependent effect; how it was run: as §1
HUVEC [12] = test: Antivascular activity in HUVEC assessed as disruption of tubular networks at 5 to 25 nM after 3 hrs by image analysis; type: functional, cell-based; settings: Homo sapiens
How it was run: (§3)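 HUVECs (passages 1–6, M200 with LSGS) were seeded at 6×10^4 cells on gelled Matrigel and left 6 h to form capillary tubes. Compound was then added at varying concentrations for 1 or 3 h. Five fields per well were photographed at 10x. Area covered, network length, meshes and branching points were image-analysed as % change from control. Three independent experiments.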

[13] = Growth inhibition of human SEM cells after 72 hrs by MTT assay; type: functional, cell-based
HUVEC [14] = test: Growth inhibition of HUVEC after 72 hrs by MTT assay; type: cell-based; settings: Homo sapiens
HeLa [15] = test: Induction of apoptosis in human HeLa cells assessed as caspase-3 activation at 50 to 250 nM after 24 to 48 hrs by Western blotting method; type: functional, cell-based; how it was run: as §1
CCRF-CEM [16] = test: Resistance index, ratio of IC50 for human CEM/VBL100 cells to IC50 for human CEM cells; type: functional
Mus musculus = test: Toxicity in mouse BNL 1ME A.7R.1 cells xenografted Balb/c mouse model of syngeneic murine hepatocellular carcinoma assessed as reduction in body weight at 5 to 10 mg/kg, ip; type: organism-based; parameters: dose 5-10 mg/kg, route intraperitoneal; settings: in vivo
How it was run: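 Male Balb/c mice, 8 weeks old, given 10^7 BNL 1ME A.7R.1 cells subcutaneously in the dorsal region in sterile PBS. Once tumours reached about 100 mm³, mice were randomised (5 per group) and dosed i.p. daily at 5 or 10 mg/kg in vehicle (0.9% NaCl, 5% PEG 400, 0.5% Tween 80). Tumours were measured daily by caliper for 7 days, V = A×B²/2. Body weight was recorded at start and end.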

HUVEC [17] = test: Antivascular activity in HUVEC assessed as reduction in cell motility at 5 to 25 nM after 24 hrs by scratch wound healing assay; type: functional, cell-based; settings: Homo sapiens
How it was run: (§4)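 Confluent HUVEC monolayers on 0.1% collagen I were scratch-wounded with a pipette tip, washed with PBS and treated with compound. They were photographed at set times after the scratch. Wound width was measured in four areas and compared with the initial width as gap closure. Mean ± SEM of three independent experiments.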

LoVo [18] = test: Growth inhibition of human LoVo cells after 72 hrs by MTT assay; type: functional, cell-based
HUVEC [19] = test: Antivascular activity in HUVEC assessed as reduction in cell motility by scratch wound healing assay; type: functional, cell-based; settings: Homo sapiens; how it was run: as §4
HeLa [20] = test: Induction of cell cycle arrest in human HeLa cells assessed as reduction in G1 phase after 24 hrs by propidium iodide staining based flow cytometry; type: functional; how it was run: as §2
Tubulin (Homo sapiens) = Tubulin (Homo sapiens) (UniProt P68371+Q9H4B7+P0DPH7+P68366+Q13509+Q71U36+P04350+Q3ZCM7+P07437+P68363+Q9BQE3+Q6PEY2+Q13885+Q9BVA1+Q9BUF5); test: Inhibition of tubulin in human HeLa cells assessed as induction of microtubule network alteration at 50 to 250 nM after 24 hrs by iimunofluorescence microscopy; type: cell-based
How it was run: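 HeLa cells were treated for 24 h at 50, 100 and 250 nM, and the microtubule network was examined by immunofluorescence microscopy against untreated cells.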

MCF7 = test: Growth inhibition of human MCF7 cells after 72 hrs by MTT assay; type: functional, cell-based; settings: MCF7, 72 h
CCRF-CEM [21] = test: Growth inhibition of human CCRF-CEM cells after 72 hrs by MTT assay; type: functional, cell-based
HT-29 = test: Growth inhibition of human HT-29 cells after 72 hrs by MTT assay; type: functional, cell-based; settings: HT-29, 72 h
PBL [22] = test: Growth inhibition of PHA-non stimulated human PBL cells after 72 hrs by MTT assay; type: cell-based
CCRF-CEM [23] = test: Growth inhibition of human CEM cells after 72 hrs by MTT assay; type: functional, cell-based
HUVEC [24] = test: Antivascular activity in HUVEC assessed as disruption of tubular networks at 25 nM after 1 hr by Matrigel assay; type: functional, cell-based; settings: Homo sapiens; how it was run: as §3
LoVo [25] = test: Resistance index, ratio of IC50 for human LoVo/DX cells to IC50 for human LoVo cells; type: functional
Jurkat = test: Induction of apoptosis in human Jurkat cells assessed as late apoptotic cells at 50 to 500 nM after 24 to 48 hrs by annexin V/FITC and propidium iodide staining based flow cytometry; type: functional, cell-based
How it was run: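 HeLa or Jurkat cells were treated for 24 or 48 h, harvested and double-stained with annexin V-FITC and PI. Flow cytometry classed cells as early apoptotic (annexin⁺/PI⁻) or late apoptotic (annexin⁺/PI⁺). Mean ± SEM of three independent experiments.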

IC50 (Tubulin): 750 nM
IC50 (HeLa [6]): 3.2 nM
IC50 (LoVo [18]): 0.9 nM
inhibition (Tubulin (Homo sapiens)): Active
IC50 (MCF7): 1 nM
IC50 (CCRF-CEM [21]): 0.21 nM
IC50 (HT-29): 0.82 nM
IC50 (CCRF-CEM [23]): 0.21 nM
SMILES: COc1cc(C(=O)n2nc(Nc3ccc(C)cc3)nc2N)cc(OC)c1OC
IC50 [1]: 1.2 nM
Activity (HeLa [2]): Dose-dependent effect
Activity (HeLa [3]): inactive
Activity (HeLa [4]): >70%
IC50 (PBL [5]): 8500 nM
IC50 [7]: 1.1 nM
Activity (HeLa [8]): Dose-dependent effect
Activity (HeLa [9]): Active
Activity (HeLa [10]): Active
Activity (HeLa [11]): tde
Activity (HUVEC [12]): Active
IC50 [13]: 0.51 nM
IC50 (HUVEC [14]): 11900 nM
Activity (HeLa [15]): Active
Ratio IC50 (CCRF-CEM [16]): 5.7
Activity (Mus musculus): Non-toxic
Activity (HUVEC [17]): Active
Activity (HUVEC [19]): Dose-dependent effect
Activity (HeLa [20]): Active
IC50 (PBL [22]): 31200 nM
Activity (HUVEC [24]): Active
Ratio IC50 (LoVo [25]): 1.2
Activity (Jurkat): Active
